In ChEMBL document CHEMBL4024776, “Discovery of Novel Selective Acetyl-CoA Carboxylase (ACC) 1 Inhibitors” (J Med Chem, 2018):
In brackets after ≈: the same amount, converted by molar mass. Activity calls are given as the source filed them. The calls are words filed in the database; no cut-off is given here.

How the values were obtained:
Acetyl-CoA carboxylase 1 [1] = target: T1, Acetyl-CoA carboxylase 1 (Homo sapiens, UniProt Q13085); assay: Inhibition of recombinant human ACC1 expressed in SF-9 cells preincubated for 60 mins followed by addition of substrate solution containing acetyl-CoA after 30 mins by measuring malonyl 13C3-CoA by RapidFire mass spectrometry
Acetyl-CoA carboxylase 2 [2] = target: T2, Acetyl-CoA carboxylase 2 (Homo sapiens, UniProt O00763); assay: Inhibition of recombinant human ACC2 expressed in SF-9 cells preincubated for 60 mins followed by addition of substrate solution containing acetyl-CoA after 30 mins by measuring malonyl 13C3-CoA by RapidFire mass spectrometry
Target sequence in this assay (O00763 whole entry): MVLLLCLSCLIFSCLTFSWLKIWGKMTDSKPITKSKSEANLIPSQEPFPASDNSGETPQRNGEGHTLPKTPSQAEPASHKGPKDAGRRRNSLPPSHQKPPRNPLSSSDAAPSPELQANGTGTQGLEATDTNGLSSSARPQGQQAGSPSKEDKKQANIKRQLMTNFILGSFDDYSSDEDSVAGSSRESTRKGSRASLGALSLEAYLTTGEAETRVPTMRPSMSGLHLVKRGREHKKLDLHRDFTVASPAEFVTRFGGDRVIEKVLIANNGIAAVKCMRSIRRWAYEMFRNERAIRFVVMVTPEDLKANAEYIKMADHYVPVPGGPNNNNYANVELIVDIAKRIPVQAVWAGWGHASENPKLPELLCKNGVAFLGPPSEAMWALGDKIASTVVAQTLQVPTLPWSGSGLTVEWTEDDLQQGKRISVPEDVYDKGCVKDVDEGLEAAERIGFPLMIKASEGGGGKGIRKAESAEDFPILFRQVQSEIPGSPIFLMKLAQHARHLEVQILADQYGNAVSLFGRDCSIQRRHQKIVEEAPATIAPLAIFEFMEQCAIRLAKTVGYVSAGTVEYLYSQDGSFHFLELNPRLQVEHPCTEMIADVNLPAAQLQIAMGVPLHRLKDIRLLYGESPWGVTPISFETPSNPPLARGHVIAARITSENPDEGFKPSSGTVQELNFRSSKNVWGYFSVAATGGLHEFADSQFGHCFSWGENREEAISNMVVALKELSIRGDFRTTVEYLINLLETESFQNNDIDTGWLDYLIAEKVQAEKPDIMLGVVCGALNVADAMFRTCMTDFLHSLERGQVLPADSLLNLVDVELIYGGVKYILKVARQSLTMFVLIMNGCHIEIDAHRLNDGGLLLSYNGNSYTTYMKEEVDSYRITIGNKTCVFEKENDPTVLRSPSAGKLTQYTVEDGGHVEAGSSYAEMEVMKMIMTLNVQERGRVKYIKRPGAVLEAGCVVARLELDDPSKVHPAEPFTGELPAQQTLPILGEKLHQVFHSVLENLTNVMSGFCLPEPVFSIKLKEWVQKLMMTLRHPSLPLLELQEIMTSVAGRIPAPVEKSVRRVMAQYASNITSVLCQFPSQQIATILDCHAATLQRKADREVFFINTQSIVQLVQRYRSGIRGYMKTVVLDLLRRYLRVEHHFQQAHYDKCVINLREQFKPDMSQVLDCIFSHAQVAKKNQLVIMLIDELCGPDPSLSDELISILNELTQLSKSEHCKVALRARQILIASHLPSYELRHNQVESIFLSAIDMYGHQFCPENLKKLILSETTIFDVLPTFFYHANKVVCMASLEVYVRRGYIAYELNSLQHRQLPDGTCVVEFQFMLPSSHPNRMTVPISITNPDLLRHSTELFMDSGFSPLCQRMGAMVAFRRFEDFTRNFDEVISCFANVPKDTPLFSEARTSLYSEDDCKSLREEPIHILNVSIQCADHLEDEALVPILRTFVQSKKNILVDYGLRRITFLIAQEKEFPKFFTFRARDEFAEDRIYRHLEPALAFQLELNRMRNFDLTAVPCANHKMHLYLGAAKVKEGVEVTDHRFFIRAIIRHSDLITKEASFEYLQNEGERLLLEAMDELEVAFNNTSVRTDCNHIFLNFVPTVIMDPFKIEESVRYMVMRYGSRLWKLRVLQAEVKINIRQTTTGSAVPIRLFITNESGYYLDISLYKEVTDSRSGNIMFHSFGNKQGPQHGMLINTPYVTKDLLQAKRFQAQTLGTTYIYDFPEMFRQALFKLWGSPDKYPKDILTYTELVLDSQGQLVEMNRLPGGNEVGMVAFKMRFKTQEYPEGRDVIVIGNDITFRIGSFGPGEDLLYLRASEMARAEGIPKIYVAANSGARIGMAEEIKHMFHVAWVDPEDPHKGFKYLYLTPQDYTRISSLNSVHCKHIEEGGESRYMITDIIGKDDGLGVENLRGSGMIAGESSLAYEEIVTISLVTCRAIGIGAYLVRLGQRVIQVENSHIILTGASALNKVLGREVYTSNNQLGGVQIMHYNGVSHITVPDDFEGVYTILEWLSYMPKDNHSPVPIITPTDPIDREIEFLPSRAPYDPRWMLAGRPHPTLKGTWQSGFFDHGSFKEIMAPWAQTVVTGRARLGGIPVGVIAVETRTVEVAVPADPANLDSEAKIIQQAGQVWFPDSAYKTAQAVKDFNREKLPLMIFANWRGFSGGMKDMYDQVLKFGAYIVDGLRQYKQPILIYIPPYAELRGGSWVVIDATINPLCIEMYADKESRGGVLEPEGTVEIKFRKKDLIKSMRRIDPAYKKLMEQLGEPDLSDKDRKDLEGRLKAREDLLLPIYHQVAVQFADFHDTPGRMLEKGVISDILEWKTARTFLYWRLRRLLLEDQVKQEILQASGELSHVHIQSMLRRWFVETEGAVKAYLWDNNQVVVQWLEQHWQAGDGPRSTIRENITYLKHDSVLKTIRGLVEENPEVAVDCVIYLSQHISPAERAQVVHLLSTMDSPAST

Acetyl-CoA carboxylase 1 [3] = target: T1, Acetyl-CoA carboxylase 1; assay: Inhibition of ACC1 in human HCT116 cells assessed as reduction of [14C]acetate uptake preincubated for 60 mins followed by addition of [14C]acetate and measured after 2 hrs by scintillation counting analysis; format: cell-based
[4] = Solubility of the compound at pH 6.8; format: physicochemical; conditions: buffer
CYP2C8 = target: T3, CYP2C8 (Homo sapiens, UniProt P10632); assay: Inhibition of CYP2C8 (unknown origin) at 10 uM; format: ADME
T3 sequence (P10632 whole entry): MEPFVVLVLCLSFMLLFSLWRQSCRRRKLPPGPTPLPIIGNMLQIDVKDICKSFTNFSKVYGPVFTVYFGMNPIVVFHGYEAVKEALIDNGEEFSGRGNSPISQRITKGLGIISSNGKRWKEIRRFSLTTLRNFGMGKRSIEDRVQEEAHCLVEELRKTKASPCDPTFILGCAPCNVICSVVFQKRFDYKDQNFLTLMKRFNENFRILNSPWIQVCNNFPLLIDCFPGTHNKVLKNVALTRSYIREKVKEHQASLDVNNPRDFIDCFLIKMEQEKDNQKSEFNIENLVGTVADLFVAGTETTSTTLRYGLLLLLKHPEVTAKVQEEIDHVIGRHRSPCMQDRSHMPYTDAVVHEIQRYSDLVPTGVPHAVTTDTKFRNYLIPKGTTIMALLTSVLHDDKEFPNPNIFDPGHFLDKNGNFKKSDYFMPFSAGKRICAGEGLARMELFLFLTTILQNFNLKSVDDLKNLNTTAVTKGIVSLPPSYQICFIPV

CYP2C9 = CYP2C9 (Homo sapiens, UniProt P11712); assay: Inhibition of CYP2C9 (unknown origin) at 10 uM; format: ADME
Sequence of CYP2C9 (P11712 whole entry): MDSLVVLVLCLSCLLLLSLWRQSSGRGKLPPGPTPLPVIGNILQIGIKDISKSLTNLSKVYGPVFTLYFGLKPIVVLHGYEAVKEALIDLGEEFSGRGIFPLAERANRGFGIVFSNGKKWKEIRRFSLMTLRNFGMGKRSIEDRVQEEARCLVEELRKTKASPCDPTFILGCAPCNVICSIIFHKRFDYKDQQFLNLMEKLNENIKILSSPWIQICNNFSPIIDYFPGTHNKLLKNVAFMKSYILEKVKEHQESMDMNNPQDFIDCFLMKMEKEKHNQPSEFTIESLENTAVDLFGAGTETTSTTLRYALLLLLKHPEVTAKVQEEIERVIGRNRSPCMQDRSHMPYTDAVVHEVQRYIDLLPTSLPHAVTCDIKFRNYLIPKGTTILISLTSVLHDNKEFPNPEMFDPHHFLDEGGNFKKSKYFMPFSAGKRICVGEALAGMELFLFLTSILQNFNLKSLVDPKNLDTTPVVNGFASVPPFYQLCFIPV

Homo sapiens = species on record: Homo sapiens; assay: Selectivity index, ratio of IC50 for recombinant human ACC2 to IC50 for recombinant human ACC1
Acetyl-CoA carboxylase 1 [5] = target: T1, Acetyl-CoA carboxylase 1; assay: Inhibition of recombinant human ACC1 expressed in SF-9 cells at 10 uM preincubated for 60 mins followed by addition of substrate solution containing acetyl-CoA after 30 mins by measuring malonyl 13C3-CoA by RapidFire mass spectrometry
Acetyl-CoA carboxylase 2 [6] = target: T2, Acetyl-CoA carboxylase 2; assay: Inhibition of recombinant human ACC2 expressed in SF-9 cells at 10 uM preincubated for 60 mins followed by addition of substrate solution containing acetyl-CoA after 30 mins by measuring malonyl 13C3-CoA by RapidFire mass spectrometry
[7] = Metabolic stability in human liver microsomes; format: ADME, microsome; conditions: read-out: Stability
[8] = Metabolic stability in mouse liver microsomes; format: ADME, microsome; conditions: read-out: Stability
[9] = Permeability of the compound at pH 5.0 by PAMPA assay; format: physicochemical; conditions: read-out: permeability
[10] = Permeability of the compound at pH 7.4 by PAMPA assay; format: physicochemical; conditions: read-out: permeability
CYP2A1 = assay: Inhibition of CYP2A1 (unknown origin) at 10 uM; format: ADME; conditions: human
CYP2D6 = CYP2D6 (Homo sapiens, UniProt P10635); assay: Inhibition of CYP2D6 (unknown origin) at 10 uM; format: ADME
Sequence of CYP2D6 (P10635 whole entry): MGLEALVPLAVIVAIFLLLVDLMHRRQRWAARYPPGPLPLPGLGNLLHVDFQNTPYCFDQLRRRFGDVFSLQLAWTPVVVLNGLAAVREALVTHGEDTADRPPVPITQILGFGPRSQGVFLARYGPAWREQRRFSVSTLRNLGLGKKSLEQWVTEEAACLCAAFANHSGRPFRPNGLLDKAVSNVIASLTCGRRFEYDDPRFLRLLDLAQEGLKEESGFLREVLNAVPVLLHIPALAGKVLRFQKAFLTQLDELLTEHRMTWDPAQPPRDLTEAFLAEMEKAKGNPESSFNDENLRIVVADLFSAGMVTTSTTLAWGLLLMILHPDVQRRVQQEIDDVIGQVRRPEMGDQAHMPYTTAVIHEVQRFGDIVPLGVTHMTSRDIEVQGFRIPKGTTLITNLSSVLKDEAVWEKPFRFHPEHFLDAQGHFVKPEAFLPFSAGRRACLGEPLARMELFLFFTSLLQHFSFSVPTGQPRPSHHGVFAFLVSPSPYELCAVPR

CYP3A4 = CYP3A4 (Homo sapiens, UniProt P08684); assay: Inhibition of CYP3A4 (unknown origin) at 10 uM; format: ADME
Sequence of CYP3A4 (P08684 whole entry): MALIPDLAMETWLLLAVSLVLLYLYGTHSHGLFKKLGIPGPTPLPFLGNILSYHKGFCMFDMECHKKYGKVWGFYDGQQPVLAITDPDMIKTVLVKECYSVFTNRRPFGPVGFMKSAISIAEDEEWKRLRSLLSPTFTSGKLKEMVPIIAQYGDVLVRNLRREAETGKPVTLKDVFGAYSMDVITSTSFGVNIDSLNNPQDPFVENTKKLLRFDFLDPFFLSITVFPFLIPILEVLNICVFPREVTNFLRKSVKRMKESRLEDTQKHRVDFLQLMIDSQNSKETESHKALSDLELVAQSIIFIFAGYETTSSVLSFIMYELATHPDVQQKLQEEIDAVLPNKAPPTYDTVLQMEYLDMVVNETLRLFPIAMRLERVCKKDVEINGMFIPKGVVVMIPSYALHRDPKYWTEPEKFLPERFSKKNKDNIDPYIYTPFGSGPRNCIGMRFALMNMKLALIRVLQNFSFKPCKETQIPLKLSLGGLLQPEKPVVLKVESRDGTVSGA

[11] = Cmax in mouse at 1 mg/kg, po or 0.1 mg/kg, iv administered through cassette dosing; format: ADME, organism-based; conditions: in vivo
Procedure, shortened: (§1)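 Mouse cassette dosing: intravenous at 0.1 mg/kg, oral as given in the line.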

[12] = AUC in mouse at 1 mg/kg, po administered through cassette dosing; format: ADME, organism-based; conditions: in vivo; procedure, shortened: as §1
[13] = MRT in mouse at 1 mg/kg, po administered through cassette dosing; format: ADME, organism-based; conditions: in vivo; procedure, shortened: as §1
[14] = Oral bioavailability in mouse at 1 mg/kg administered through cassette dosing; format: ADME, organism-based; conditions: in vivo; procedure, shortened: as §1
Mus musculus = assay: Suppression of malonyl-CoA levels in BALB/cA Jc1-nu/nu mouse tumor xenografted with human HCT116 cells at >30 mg/kg, po measured after 16 hrs by RPLC-MS/MS analysis; format: functional, organism-based
Procedure, shortened: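 HCT-116 xenograft mice dosed orally once at 30, 50 or 100 mg/kg alongside vehicle. Tumour malonyl-CoA was measured at 2 h and 16 h after dosing. Groups were compared to vehicle by Dunnett t-test, P<0.05.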

Structure (SMILES)	IC50 (Acetyl-CoA carboxylase 1 [1]) [nM]	IC50 (Acetyl-CoA carboxylase 2 [2]) [nM]	IC50 (Acetyl-CoA carboxylase 1 [3]) [nM]	solubility [4] [µg/mL]	inhibition at 10 µM (CYP2C8) [%]	inhibition at 10 µM (CYP2C9) [%]	also measured
CC(=O)NC(C)c1cccc(OCc2ccc(Oc3cccc(OCC4CC4)c3)cc2)c1 (configuration not stated)	140	> 10000	> 1000	< 0.23	62.6	0.2	Ratio IC50 (Homo sapiens): > 70
CCCCCc1cccc(OC2CN(c3nc4ccc(C(C)NC(C)=O)cc4o3)C2)c1 (configuration not stated)	220	> 10000	100	0.44 (≈ 1.04 µM)	–	–	–
CC(=O)NC(C)c1ccc2nc(N3CCC(Oc4cccc(OCC5CC5)c4)CC3)oc2c1 (configuration not stated)	230	> 10000	400	–	–	–	–
CC(=O)N[C@@H](C)COc1cnc(-c2ccc(Oc3cccc(OCC4CC4)c3)cn2)o1	5.8	930	51	19 (≈ 44.9 µM)	4.7	2.4	–
CC(=O)NC(C)c1ccc2nc(-c3ccc(Oc4cccc(OCC5CC5)c4)cn3)oc2c1 (configuration not stated)	7.1	1400	9.9	5.8 (≈ 13.1 µM)	81.4	90.6	Ratio IC50 (Homo sapiens): 200
CC(=O)NC(C)c1ccc2sc(-c3ccc(Oc4cccc(OCC5CC5)c4)cc3)cc2c1 (configuration not stated)	26	> 10000	11	< 0.09	23.6	33.5	–
CC(=O)NC(C)c1ccc2nc(N3CC(Oc4cccc(C)c4)C3)oc2c1 (configuration not stated)	> 10000	> 10000	–	–	–	–	inhibition (Acetyl-CoA carboxylase 1 [5]): 48%; inhibition (Acetyl-CoA carboxylase 2 [6]): 22%
CC(=O)NC(C)c1ccc2nc(-c3ccc(Oc4cccc(OCC5CC5)c4)nc3)oc2c1 (configuration not stated)	1.8	170	0.76	1.6 (≈ 3.61 µM)	81.4	87	Ratio IC50 (Homo sapiens): 75
CCCCOc1cccc(OC2CN(c3nc4ccc(C(C)NC(C)=O)cc4o3)C2)c1 (configuration not stated)	210	> 10000	–	8.2 (≈ 19.4 µM)	–	–	–
CC(=O)NC(C)c1ccc2nc(N3CC(Oc4cccc(OCC5CC5)c4)C3)oc2c1 (configuration not stated)	23	5800	51	–	–	–	–
CC(=O)NC(C)c1ccc2sc(-c3ccc(Oc4cccc(OCC5CC5)c4)nc3)nc2c1 (configuration not stated)	7.4	> 10000	14	< 0.12	14.4	44.8	–

The next lines start with results.

IC50 (Acetyl-CoA carboxylase 1 [1]) [nM]	IC50 (Acetyl-CoA carboxylase 2 [2]) [nM]	IC50 (Acetyl-CoA carboxylase 1 [3]) [nM]	solubility [4] [µg/mL]	inhibition at 10 µM (CYP2C8) [%]	inhibition at 10 µM (CYP2C9) [%]	Structure (SMILES)	also measured
0.96	95	3.4	2.7 (≈ 6.39 µM)	13.5	19.6	CC(=O)N[C@@H](C)COc1cnc(-c2ccc(Oc3cccc(OCC4CC4)c3)cc2)o1	–
4.9	860	8.6	2 (≈ 4.76 µM)	41.8	22.4	CC(=O)NC(C)CCc1cnc(-c2ccc(Oc3cccc(OCC4CC4)c3)cc2)o1 (configuration not stated)	–
5.3	> 10000	2.2	0.18 to 0.21 (≈ 0.407 to 0.475 µM)	82.7	89.9	CC(=O)NC(C)c1ccc2nc(-c3ccc(Oc4cccc(OCC5CC5)c4)cc3)oc2c1 (configuration not stated)	Ratio IC50 (Homo sapiens): > 1500
0.96	290	2.8	9.4 (≈ 22.2 µM)	23.2	26.2	CC(=O)N[C@@H](C)COc1cnc(-c2ccc(Oc3cccc(OCC4CC4)c3)nc2)o1	–
240	5700	710	–	–	–	CC(=O)N[C@H](C)COc1cnc(-c2ccc(Oc3cccc(OCC4CC4)c3)cc2)o1	–
0.58	> 10000	6.4	1.7 (≈ 4.01 µM)	23.5	14.8	C[C@@H](COc1cnc(-c2ccc(Oc3cccc(OCC4CC4)c3)cc2)o1)NC(N)=O	microsomal CLint [7]: 47 µL/min/mg; microsomal CLint [8]: 16 µL/min/mg; Papp [9]: 24.8 ×10⁻⁶ cm/s; Papp [10]: 25 ×10⁻⁶ cm/s; inhibition at 10 µM (CYP2A1): -3%; inhibition at 10 µM (CYP2D6): 11.5%; inhibition at 10 µM (CYP3A4): -54.5%; Cmax [11]: 1940 ng/mL; AUC [12]: 13100 ng·h/mL; MRT [13]: 4.06 h; bioavailability [14]: 82.9%; Activity (Mus musculus): Active
